Measurements reported in ChEMBL document CHEMBL3862028, “Exploring N-Arylsulfonyl-l-proline Scaffold as a Platform for Potent and Selective αvβ1 Integrin Inhibitors” (ACS Med Chem Lett, 2016).

Assays:
[1] = biological target: Integrin alpha-V/beta-1 (Homo sapiens, UniProt P05556+P06756); assay: Inhibition of integrin alphaVbeta1 (unknown origin)-mediated CHO cell adhesion to fibronectin preincubated for 15 to 30 mins followed by 60 min incubation for adhesion by crystal violet staining based cell adhesion assay
Outline: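 α5-deficient CHO cells engineered to express αvβ1 were tested for adhesion to fibronectin (0.3 mg/ml). Values reported as pIC50 (–logIC50, M) with standard deviation, n=3.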

[2] = biological target: Integrin alpha-5/beta-1 (Homo sapiens, UniProt P05556+P08648); assay: Inhibition of human integrin alpha5beta1-mediated human SW480 cell adhesion to fibronectin preincubated for 15 to 30 mins followed by 60 min incubation for adhesion by crystal violet staining based cell adhesion assay
Outline: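 Colon carcinoma SW480 cells plated on fibronectin (0.3 mg/ml) to isolate α5β1-dependent adhesion. Values reported as pIC50 (–logIC50, M) with standard deviation, n=3.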

[3] = biological target: Integrin alpha-V/beta-3 (Homo sapiens, UniProt P05106+P06756); assay: Inhibition of human integrin alphaVbeta3-mediated human SW480 cell adhesion to fibrinogen preincubated for 15 to 30 mins followed by 60 min incubation for adhesion by crystal violet staining based cell adhesion assay
Outline: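 Adhesion of SW480 cells transfected with human β3 to fibrinogen (1 mg/ml), isolating αvβ3. Values reported as pIC50 (–logIC50, M) with standard deviation, n=3.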

[4] = biological target: Integrin alpha-V/beta-8 (Homo sapiens, UniProt P06756+P26012); assay: Inhibition of human integrin alphaVbeta8-mediated human SNB19 cell adhesion to recombinant human TGFbeta1 LAP preincubated for 15 to 30 mins followed by 60 min incubation for adhesion by crystal violet staining based cell adhesion assay; design: species or system SNB-19
Outline: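 The αvβ8-expressing glioma line SNB19 was tested for adhesion to recombinant human TGFβ1 LAP (1 mg/ml). Values reported as pIC50 (–logIC50, M) with standard deviation, n=3.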

[5] = biological target: Integrin alpha-V/beta-5 (Homo sapiens, UniProt P06756+P18084); assay: Inhibition of human wild type integrin alphaVbeta5-mediated human SW480 cell adhesion to vitronectin preincubated for 15 to 30 mins followed by 60 min incubation for adhesion by crystal violet staining based cell adhesion assay
Outline: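 Wild-type SW480 cells adhering to vitronectin (0.1 mg/ml) served to isolate αvβ5. Values reported as pIC50 (–logIC50, M) with standard deviation, n=3.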

Sequence of Integrin alpha-V/beta-5 (P06756 31-889 limits assumed): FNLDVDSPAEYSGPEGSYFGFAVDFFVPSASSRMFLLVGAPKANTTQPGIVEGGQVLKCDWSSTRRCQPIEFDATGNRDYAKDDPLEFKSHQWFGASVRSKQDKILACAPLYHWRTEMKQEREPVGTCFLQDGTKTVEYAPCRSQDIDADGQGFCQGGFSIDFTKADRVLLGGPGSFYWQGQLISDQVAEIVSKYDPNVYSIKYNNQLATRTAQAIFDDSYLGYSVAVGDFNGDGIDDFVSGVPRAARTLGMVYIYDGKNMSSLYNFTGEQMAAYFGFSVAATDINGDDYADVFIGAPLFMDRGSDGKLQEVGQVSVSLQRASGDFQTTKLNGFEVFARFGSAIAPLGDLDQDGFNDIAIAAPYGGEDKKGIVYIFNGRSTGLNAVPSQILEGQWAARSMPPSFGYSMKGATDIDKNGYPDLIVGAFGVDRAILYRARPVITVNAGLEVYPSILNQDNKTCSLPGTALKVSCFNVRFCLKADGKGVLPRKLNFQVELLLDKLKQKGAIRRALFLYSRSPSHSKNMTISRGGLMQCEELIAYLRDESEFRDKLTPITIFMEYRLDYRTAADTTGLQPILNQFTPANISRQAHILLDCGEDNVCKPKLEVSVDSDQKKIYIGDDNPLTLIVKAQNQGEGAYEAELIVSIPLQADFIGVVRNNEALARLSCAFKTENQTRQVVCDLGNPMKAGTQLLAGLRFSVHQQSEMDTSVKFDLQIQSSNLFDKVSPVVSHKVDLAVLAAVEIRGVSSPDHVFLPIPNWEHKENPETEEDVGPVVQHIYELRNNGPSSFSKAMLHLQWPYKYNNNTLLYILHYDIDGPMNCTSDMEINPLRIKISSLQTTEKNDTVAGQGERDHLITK
Sequence of Integrin alpha-V/beta-5 (P06756 891-1048 limits assumed): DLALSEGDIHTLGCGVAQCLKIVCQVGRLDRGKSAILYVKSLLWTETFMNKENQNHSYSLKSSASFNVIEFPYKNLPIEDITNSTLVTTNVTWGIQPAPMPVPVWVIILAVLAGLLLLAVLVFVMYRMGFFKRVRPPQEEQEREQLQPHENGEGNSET
Sequence of Integrin alpha-V/beta-5 (P18084 24-799 limits assumed): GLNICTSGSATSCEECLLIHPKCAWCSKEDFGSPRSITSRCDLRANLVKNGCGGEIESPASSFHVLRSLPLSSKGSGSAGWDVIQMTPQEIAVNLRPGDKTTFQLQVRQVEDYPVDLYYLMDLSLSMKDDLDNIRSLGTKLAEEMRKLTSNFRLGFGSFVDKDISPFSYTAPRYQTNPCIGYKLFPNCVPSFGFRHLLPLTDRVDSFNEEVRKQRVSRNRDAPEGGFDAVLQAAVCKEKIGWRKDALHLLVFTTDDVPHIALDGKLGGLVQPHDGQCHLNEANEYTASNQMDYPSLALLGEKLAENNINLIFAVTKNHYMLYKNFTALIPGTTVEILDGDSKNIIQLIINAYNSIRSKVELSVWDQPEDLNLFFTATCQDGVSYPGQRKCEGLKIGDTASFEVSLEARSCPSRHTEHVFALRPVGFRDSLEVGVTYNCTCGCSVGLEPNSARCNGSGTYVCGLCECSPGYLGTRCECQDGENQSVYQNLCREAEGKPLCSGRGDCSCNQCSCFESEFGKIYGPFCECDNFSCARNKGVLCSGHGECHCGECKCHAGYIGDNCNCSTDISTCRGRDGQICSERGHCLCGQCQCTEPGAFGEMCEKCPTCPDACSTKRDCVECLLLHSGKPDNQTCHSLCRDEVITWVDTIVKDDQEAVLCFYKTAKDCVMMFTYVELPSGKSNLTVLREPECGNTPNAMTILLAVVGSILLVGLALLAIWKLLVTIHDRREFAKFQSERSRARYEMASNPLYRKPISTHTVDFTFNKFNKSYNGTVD
Sequence of Integrin alpha-V/beta-8 (P06756 31-889 limits assumed): as the sequence (P06756 31-889 limits assumed) above
Sequence of Integrin alpha-V/beta-8 (P06756 891-1048 limits assumed): as the sequence (P06756 891-1048 limits assumed) above
Sequence of Integrin alpha-V/beta-8 (P26012 43-769 limits assumed): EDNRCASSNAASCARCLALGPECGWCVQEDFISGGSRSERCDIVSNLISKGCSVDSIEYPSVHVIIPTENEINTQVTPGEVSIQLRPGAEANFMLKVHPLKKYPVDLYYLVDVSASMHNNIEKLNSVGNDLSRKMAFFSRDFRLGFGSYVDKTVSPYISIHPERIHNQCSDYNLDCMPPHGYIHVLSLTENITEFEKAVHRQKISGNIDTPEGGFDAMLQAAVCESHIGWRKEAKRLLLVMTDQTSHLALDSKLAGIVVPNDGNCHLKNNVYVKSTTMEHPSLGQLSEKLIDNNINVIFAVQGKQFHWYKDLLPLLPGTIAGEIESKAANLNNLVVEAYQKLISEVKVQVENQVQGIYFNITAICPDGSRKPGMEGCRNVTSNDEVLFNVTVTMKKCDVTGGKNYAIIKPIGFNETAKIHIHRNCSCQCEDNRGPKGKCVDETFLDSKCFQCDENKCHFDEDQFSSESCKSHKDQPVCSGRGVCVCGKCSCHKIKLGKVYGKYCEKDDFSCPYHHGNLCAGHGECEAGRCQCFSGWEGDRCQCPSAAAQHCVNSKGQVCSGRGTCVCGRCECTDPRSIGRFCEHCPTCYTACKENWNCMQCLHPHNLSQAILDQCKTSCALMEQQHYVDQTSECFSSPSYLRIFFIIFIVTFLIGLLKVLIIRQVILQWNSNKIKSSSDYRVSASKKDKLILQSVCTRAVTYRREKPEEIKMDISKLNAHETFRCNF
Sequence of Integrin alpha-5/beta-1 (P05556 21-798 limits assumed): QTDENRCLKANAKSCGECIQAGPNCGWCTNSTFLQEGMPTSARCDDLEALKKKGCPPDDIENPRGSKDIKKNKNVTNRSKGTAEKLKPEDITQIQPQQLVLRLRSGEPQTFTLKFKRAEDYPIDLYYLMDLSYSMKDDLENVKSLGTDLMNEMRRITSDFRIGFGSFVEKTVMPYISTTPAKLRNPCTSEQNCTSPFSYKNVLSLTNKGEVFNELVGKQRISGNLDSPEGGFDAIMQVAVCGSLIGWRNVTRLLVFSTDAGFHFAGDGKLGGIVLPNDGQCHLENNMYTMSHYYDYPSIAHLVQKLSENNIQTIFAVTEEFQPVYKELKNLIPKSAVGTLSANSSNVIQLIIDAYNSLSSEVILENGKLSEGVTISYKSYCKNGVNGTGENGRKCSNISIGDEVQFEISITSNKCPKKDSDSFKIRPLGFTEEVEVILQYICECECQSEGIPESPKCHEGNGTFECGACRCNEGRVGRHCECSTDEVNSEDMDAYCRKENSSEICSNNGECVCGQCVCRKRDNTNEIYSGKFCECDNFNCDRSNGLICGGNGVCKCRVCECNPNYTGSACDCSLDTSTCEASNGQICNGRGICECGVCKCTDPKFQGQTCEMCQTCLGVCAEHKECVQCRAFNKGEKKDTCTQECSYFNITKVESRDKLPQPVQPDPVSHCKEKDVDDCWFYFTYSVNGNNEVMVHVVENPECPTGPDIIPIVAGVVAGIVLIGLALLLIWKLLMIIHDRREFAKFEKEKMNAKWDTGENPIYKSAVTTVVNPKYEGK
Sequence of Integrin alpha-5/beta-1 (P08648 42-894 limits assumed): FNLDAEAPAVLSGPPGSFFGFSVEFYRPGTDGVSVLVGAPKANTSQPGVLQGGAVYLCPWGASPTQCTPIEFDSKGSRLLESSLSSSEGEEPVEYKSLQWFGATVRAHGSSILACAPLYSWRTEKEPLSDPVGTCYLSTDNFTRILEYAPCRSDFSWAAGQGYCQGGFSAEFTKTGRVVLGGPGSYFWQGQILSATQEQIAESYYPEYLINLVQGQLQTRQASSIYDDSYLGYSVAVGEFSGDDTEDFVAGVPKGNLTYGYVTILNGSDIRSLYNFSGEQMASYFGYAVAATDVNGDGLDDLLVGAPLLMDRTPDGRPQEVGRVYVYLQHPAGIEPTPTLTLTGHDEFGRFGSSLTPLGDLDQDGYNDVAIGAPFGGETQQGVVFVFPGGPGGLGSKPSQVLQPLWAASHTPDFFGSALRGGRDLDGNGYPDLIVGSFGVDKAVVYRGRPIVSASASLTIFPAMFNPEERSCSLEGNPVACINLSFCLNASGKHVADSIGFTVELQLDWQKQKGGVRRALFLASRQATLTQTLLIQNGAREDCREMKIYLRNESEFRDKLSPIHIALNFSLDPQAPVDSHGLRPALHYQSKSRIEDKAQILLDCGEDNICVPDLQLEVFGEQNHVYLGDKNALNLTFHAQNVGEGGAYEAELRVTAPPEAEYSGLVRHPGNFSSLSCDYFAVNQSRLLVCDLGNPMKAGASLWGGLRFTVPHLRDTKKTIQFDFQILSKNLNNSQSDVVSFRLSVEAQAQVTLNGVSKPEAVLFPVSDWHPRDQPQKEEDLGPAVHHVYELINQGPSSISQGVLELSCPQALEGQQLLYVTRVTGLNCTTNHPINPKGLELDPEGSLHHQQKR
Sequence of Integrin alpha-5/beta-1 (P08648 895-1049 limits assumed): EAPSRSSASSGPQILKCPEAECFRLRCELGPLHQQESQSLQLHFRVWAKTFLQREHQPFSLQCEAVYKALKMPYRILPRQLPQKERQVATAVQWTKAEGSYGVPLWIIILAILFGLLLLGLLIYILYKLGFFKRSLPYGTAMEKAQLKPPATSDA
Sequence of Integrin alpha-V/beta-1 (P05556 21-798 limits assumed): as the sequence (P05556 21-798 limits assumed) above
Sequence of Integrin alpha-V/beta-1 (P06756 31-889 limits assumed): as the sequence (P06756 31-889 limits assumed) above
Sequence of Integrin alpha-V/beta-1 (P06756 891-1048 limits assumed): as the sequence (P06756 891-1048 limits assumed) above

Row | Structure (SMILES) | IC50 ([1]; read-out: IC50) | further results
1 | N=C(N)NCCCCC(=O)Nc1ccc(C[C@H](NC(=O)[C@@H]2CCCN2S(=O)(=O)c2ccc3ccccc3c2)C(=O)O)cc1 | 2500 nM | –
2 | N=C(N)Nc1ccc(C(=O)Nc2ccc(C[C@H](NC(=O)[C@@H]3CCCN3S(=O)(=O)c3ccccc3)C(=O)O)cc2)cc1 | 800 nM | –
3 | Cc1cc(C)c(S(=O)(=O)N2CCC[C@H]2C(=O)N[C@@H](Cc2ccc(NC(=O)CCCCNC(=N)N)cc2)C(=O)O)c(C)c1 | – | IC50 ([1]; cho, read-out: IC50): > 10000 nM; IC50 ([1]; read-out: pIC50 (converted)): > 10000 nM
4 | Cc1cc(C)cc(S(=O)(=O)N2CCC[C@H]2C(=O)N[C@@H](Cc2ccc(NC(=O)CCCNC(=N)N)cc2)C(=O)O)c1 | 790 nM | –
5 | CC1(C)SCN(S(=O)(=O)c2ccccc2)[C@@H]1C(=O)N[C@@H](Cc1ccc(NC(=O)CCCCNC(=N)N)cc1)C(=O)O | 2000 nM | –
6 | C[C@@]1(C(=O)N[C@@H](Cc2ccc(NC(=O)CCCCNC(=N)N)cc2)C(=O)O)CCCN1S(=O)(=O)c1ccccc1 | – | IC50 ([1]; cho, read-out: IC50): > 10000 nM; IC50 ([1]; read-out: pIC50 (converted)): > 10000 nM
7 | Cc1cccc(NCCCC(=O)Nc2ccc(C[C@H](NC(=O)[C@@H]3CCCN3S(=O)(=O)c3ccccc3)C(=O)O)cc2)n1 | 200 nM | –
8 | N=C(N)NCCCCC(=O)Nc1ccc(C[C@H](NC(=O)[C@@H]2CCCN2S(=O)(=O)c2ccccc2[N+](=O)[O-])C(=O)O)cc1 | 630 nM | –
9 | Cc1ccc(S(=O)(=O)N2CCC[C@H]2C(=O)N[C@@H](Cc2ccc(NC(=O)CCCNC(=N)N)cc2)C(=O)O)cc1 | 630 nM | –
10 | Cc1ccc(NCCCC(=O)Nc2ccc(C[C@H](NC(=O)[C@@H]3CCCN3S(=O)(=O)c3ccccc3)C(=O)O)cc2)nc1 | 320 nM | –
11 | N=C(N)NC12CC3CC(C1)CC(C(=O)Nc1ccc(C[C@H](NC(=O)[C@@H]4CCCN4S(=O)(=O)c4ccccc4)C(=O)O)cc1)(C3)C2 | 2500 nM | –
12 | Cc1cc(F)ccc1S(=O)(=O)N1CCC[C@H]1C(=O)N[C@@H](Cc1ccc(NC(=O)CCCCNC(=N)N)cc1)C(=O)O | 500 nM | –
13 | N=C(N)NCCCCC(=O)Nc1ccc(C[C@H](NC(=O)[C@@H]2C=CCN2S(=O)(=O)c2ccccc2)C(=O)O)cc1 | 800 nM | –
14 | Cc1ccc(S(=O)(=O)N2CCC[C@H]2C(=O)N[C@@H](Cc2ccc(NC(=O)CCCCNC(=N)N)cc2)C(=O)O)c2ccccc12 | 6300 nM | –

Now from value to molecule, other results behind:

Row | IC50 ([1]; read-out: IC50) | Structure (SMILES) | further results
15 | 0.63 nM | N=C(N)NCCCCC(=O)Nc1ccc(C[C@H](NC(=O)[C@@H]2CCCN2S(=O)(=O)c2ccccc2)C(=O)O)cc1 | IC50 [2]: > 10000 nM; IC50 [3]: > 10000 nM; IC50 [4]: > 10000 nM; IC50 [5]: > 10000 nM
16 | 0.06 nM | N=C(N)Nc1cccc(C(=O)Nc2ccc(C[C@H](NC(=O)[C@@H]3CCCN3S(=O)(=O)c3ccccc3)C(=O)O)cc2)c1 | IC50 [2]: 63 nM; IC50 [3]: 160 nM; IC50 [4]: 40 nM; IC50 [5]: > 10000 nM
17 | 0.5 nM | N=C(N)NCCCCC(=O)Nc1ccc(C[C@H](NC(=O)[C@@H]2C[C@H](F)CN2S(=O)(=O)c2ccccc2)C(=O)O)cc1 | –
18 | 160 nM | N=C(N)NCCCCC(=O)Nc1ccc(C[C@H](NC(=O)[C@@H]2CCN2S(=O)(=O)c2ccccc2)C(=O)O)cc1 | –
19 | 32 nM | N=C(N)NCCCCC(=O)Nc1ccc(C[C@H](NC(=O)[C@@H]2CCCN2S(=O)(=O)c2cccnc2)C(=O)O)cc1 | –
20 | 2 nM | N=C(N)N[C@H]1CC[C@@H](C(=O)Nc2ccc(C[C@H](NC(=O)[C@@H]3CCCN3S(=O)(=O)c3ccccc3)C(=O)O)cc2)CC1 | –
21 | 0.2 nM | O=C(CCCNc1ccccn1)Nc1ccc(C[C@H](NC(=O)[C@@H]2CCCN2S(=O)(=O)c2ccccc2)C(=O)O)cc1 | IC50 [2]: > 10000 nM; IC50 [3]: > 10000 nM; IC50 [4]: 400 nM; IC50 [5]: > 10000 nM
22 | 0.25 nM | N=C(N)NCCCC(=O)Nc1ccc(C[C@H](NC(=O)[C@@H]2CCCCN2S(=O)(=O)c2ccccc2)C(=O)O)cc1 | IC50 [2]: 3200 nM; IC50 [3]: 2000 nM; IC50 [4]: 2500 nM; IC50 [5]: 1600 nM
23 | 2 nM | O=C(CCCCNC1=NCCCN1)Nc1ccc(C[C@H](NC(=O)[C@@H]2CCCN2S(=O)(=O)c2ccccc2)C(=O)O)cc1 | –
24 | 0.31 to 0.32 nM | O=C(CCCCNC1=NCCN1)Nc1ccc(C[C@H](NC(=O)[C@@H]2CCCN2S(=O)(=O)c2ccccc2)C(=O)O)cc1 | IC50 [2]: > 10000 nM; IC50 [3]: > 10000 nM; IC50 [4]: > 10000 nM; IC50 [5]: 200 nM; IC50 ([1]; read-out: pIC50 (converted)): 0.316 nM
25 | 50 nM | N=C(N)NCCCCC(=O)Nc1ccc(C[C@H](NC(=O)[C@@H]2CCCN2S(=O)(=O)c2cccs2)C(=O)O)cc1 | –
26 | 0.5 nM | N=C(N)NCCCCC(=O)Nc1ccc(C[C@H](NC(=O)[C@@H]2C[C@@H](F)CN2S(=O)(=O)c2ccccc2)C(=O)O)cc1 | –
27 | 2 nM | O=C(CCCCNc1ccccn1)Nc1ccc(C[C@H](NC(=O)[C@@H]2CCCN2S(=O)(=O)c2ccccc2)C(=O)O)cc1 | –
28 | 40 nM | N=C(N)NCCCCC(=O)Nc1ccc(C[C@H](NC(=O)[C@@H]2CCCN2S(=O)(=O)c2cc(F)cc(F)c2)C(=O)O)cc1 | –
29 | 0.13 nM | O=C(CCCNC1=NCCN1)Nc1ccc(C[C@H](NC(=O)[C@@H]2CCCN2S(=O)(=O)c2ccccc2)C(=O)O)cc1 | –
30 | 0.31 to 0.32 nM | N=C(N)NCCCCC(=O)Nc1ccc(C[C@H](NC(=O)[C@@H]2CCCCN2S(=O)(=O)c2ccccc2)C(=O)O)cc1 | IC50 [2]: 3200 nM; IC50 [3]: 4000 nM; IC50 [4]: 2000 nM; IC50 [5]: 160 nM; IC50 ([1]; read-out: pIC50 (converted)): 0.316 nM
31 | 13 nM | N=C(N)NCCCCC(=O)Nc1ccc(C[C@H](NC(=O)[C@@H]2CCCN2S(=O)(=O)c2cccc([N+](=O)[O-])c2)C(=O)O)cc1 | –
32 | 79 nM | CN(C)c1cccc2c(S(=O)(=O)N3CCC[C@H]3C(=O)N[C@@H](Cc3ccc(NC(=O)CCCCNC(=N)N)cc3)C(=O)O)cccc12 | –
33 | 0.02 nM | N=C(N)NCCCC(=O)Nc1ccc(C[C@H](NC(=O)[C@@H]2CCCN2S(=O)(=O)c2ccccc2)C(=O)O)cc1 | –
34 | 50 nM | N=C(N)Nc1ccc(CC(=O)Nc2ccc(C[C@H](NC(=O)[C@@H]3CCCN3S(=O)(=O)c3ccccc3)C(=O)O)cc2)cc1 | –
35 | 16 nM | N=C(N)NCCCCC(=O)Nc1ccc(C[C@H](NC(=O)[C@@H]2CSCN2S(=O)(=O)c2ccccc2)C(=O)O)cc1 | –
